In ChEMBL document CHEMBL1125283, “Improvement in potency of an oxytocin antagonist after systematic substitutions with L-tryptophan” (J Med Chem, 1991):
Numbered stars: 1 amine (or outer) side, 2 acyl side, 3 side chain; on linkers, the order of the positions; unused ones are H or OH. Bridge positions count the residues as written; N and C are the ends. Square brackets hold non-standard residues; d marks the D form. Peptide text beside a SMILES is read from it. X1 = O=C(CC1(S[*:2])CCCCC1)[*:1]

What was measured:
Rattus norvegicus [1] = organism: Rattus norvegicus; assay: Competitive antagonist activity on oxytocin contractile action in isolated rat uterus; format: functional; conditions: read-out: pA2 (converted)
Method in brief: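 Uteri isolated from rats in natural estrus, bathed in Van Dyke-Hastings solution with 0.5 mM Mg2+. Isometric contractions to OT doses recorded by force-displacement transducer; response quantified as integrated area under peaks. Synthetic OT (450 units/mg) standard. pA2 by Schild method from at least four separate assays; mixed agonist/antagonist potencies approximated.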

Rattus norvegicus [2] = organism: Rattus norvegicus; assay: Compound was evaluated for the competitive antagonism to Arginine vasopressin (AVP) in rat antidiuretic assay; format: functional, organism-based; conditions: Urine, read-out: pA2 (converted)
Method in brief: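 Water-loaded rats under ethanol anesthesia; antidiuretic response to AVP standard. In vivo pA2 estimated by dividing the effective dose (molar level of antagonist halving the agonist response) by an estimated distribution volume of 67 mL/kg.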

Structure (SMILES)	Kb (Rattus norvegicus [1]) [nM]	Kb (Rattus norvegicus [2]) [nM]
CC[C@H](C)[C@H](NC(=O)[C@@H](Cc1c[nH]c2ccccc12)NC(=O)[C@H](Cc1c[nH]c2ccccc12)NC(C)=O)C(=O)N[C@@H](CCC(N)=O)C(=O)N[C@@H](CC(N)=O)C(=O)N[C@H](C(=O)N1CCC[C@H]1C(=O)N[C@@H](CCCN=C(N)N)C(=O)NCC(N)=O)C(C)C	3720	
CC[C@H](C)[C@@H]1NC(=O)[C@@H](Cc2c[nH]c3ccccc23)NC(=O)CC2(CCCCC2)SSC[C@@H](C(=O)N2c3ccccc3C[C@H]2C(=O)N[C@@H](CCCN=C(N)N)C(=O)NCC(N)=O)NC(=O)[C@H](CC(N)=O)NC(=O)[C@H](CCC(N)=O)NC1=O	12	
CC[C@H](C)[C@@H]1NC(=O)[C@@H](Cc2c[nH]c3ccccc23)NC(=O)CC2(CCCCC2)SSC[C@@H](C(=O)N2CCC[C@H]2C(=O)N[C@@H](Cc2c[nH]c3ccccc23)C(=O)NCC(N)=O)NC(=O)[C@H](CC(N)=O)NC(=O)[C@H](CCC(N)=O)NC1=O	6.03	> 1000
CC[C@H](C)[C@H](NC(=O)[C@@H](Cc1c[nH]c2ccccc12)NC(=O)CC12CC3CC(CC(C3)C1)C2)C(=O)N[C@@H](CCC(N)=O)C(=O)N[C@@H](CC(N)=O)C(=O)N[C@H](C(=O)N1CCC[C@H]1C(=O)N[C@@H](CCCN=C(N)N)C(=O)NCC(N)=O)C(C)C	4270	
CC[C@H](C)[C@H](NC(=O)[C@@H](Cc1c[nH]c2ccccc12)NC(=O)CC12CC3CC(CC(C3)C1)C2)C(=O)N[C@@H](CCC(N)=O)C(=O)N[C@@H](CC(N)=O)C(=O)N[C@@H](Cc1c[nH]c2ccccc12)C(=O)N1CCC[C@H]1C(=O)N[C@@H](CCCN=C(N)N)C(=O)NCC(N)=O	302	
CC[C@H](C)[C@@H]1NC(=O)[C@@H](Cc2c[nH]c3ccccc23)NC(=O)CC2(CCCCC2)SSC[C@@H](C(=O)N2CCC[C@H]2C(=O)N[C@@H](CCCN=C(N)N)C(=O)N[C@@H](Cc2cn(C=O)c3ccccc23)C(N)=O)NC(=O)[C@H](CC(N)=O)NC(=O)[C@H](CCC(N)=O)NC1=O	21.4	
CC[C@H](C)[C@@H]1NC(=O)[C@@H](Cc2c[nH]c3ccccc23)NC(=O)CC2(CCCCC2)SSC[C@@H](C(=O)N2CCC[C@H]2C(=O)N[C@@H](CCCN=C(N)N)C(=O)NCC(N)=O)NC(=O)[C@H](CC(N)=O)NC(=O)[C@H](CCC(N)=O)NC1=O ([dW]IQNCPRG-NH2; linker N-5 via X1)		> 1260
CC[C@H](C)[C@@H]1NC(=O)[C@@H](Cc2c[nH]c3ccccc23)NC(=O)CC2(CCCCC2)SSC[C@@H](C(=O)N[C@@H](Cc2c[nH]c3ccccc23)C(=O)N[C@@H](CCCN=C(N)N)C(=O)NCC(N)=O)NC(=O)[C@H](CC(N)=O)NC(=O)[C@H](CCC(N)=O)NC1=O	8.71	> 1580
CC[C@H](C)[C@@H]1NC(=O)[C@@H](Cc2c[nH]c3ccccc23)NC(=O)CC2(CCCCC2)SSC[C@@H](C(=O)N2CCC[C@H]2C(=O)N[C@@H](CCCN=C(N)N)C(=O)N[C@@H](Cc2c[nH]c3ccccc23)C(N)=O)NC(=O)[C@H](CC(N)=O)NC(=O)[C@H](CCC(N)=O)NC1=O	9.33	> 1000
CC[C@H](C)[C@@H]1NC(=O)[C@H](Cc2c[nH]c3ccccc23)NC(=O)CC2(CCCCC2)SSC[C@@H](C(=O)N2CCC[C@H]2C(=O)N[C@@H](CCCN=C(N)N)C(=O)NCC(N)=O)NC(=O)[C@H](CC(N)=O)NC(=O)[C@H](CCC(N)=O)NC1=O (WIQNCPRG-NH2; linker N-5 via X1)	316	
